PP1 counter: PP1-alpha (human) inhibition in PP5 counter-screen | P62136 | purified PP1alpha, OMFP fluorescence | inhibition, % at 6.7 µM | actives 0.9% (n = 320,000) | AID 2235;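 active = inhibition above the mean inhibition of all tested compounds plus 3 SD, computed separately for each screening campaign, cut at about 15% in these data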
PP5 primary: inhibitors of human protein phosphatase 5 (PP5); P53041; purified PP5c, OMFP substrate fluorescence; inhibition, % at 6.7 µM; actives 0.18% (n = 320,000); AID 1987;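 active = inhibition above the campaign's mean inhibition across all tested compounds plus 3 SD, cut at about 9.5% in these data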;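 note: 0% = DMSO only and 100% = 100 µM cantharidin control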
Target sequence (P53041 whole entry, looked up): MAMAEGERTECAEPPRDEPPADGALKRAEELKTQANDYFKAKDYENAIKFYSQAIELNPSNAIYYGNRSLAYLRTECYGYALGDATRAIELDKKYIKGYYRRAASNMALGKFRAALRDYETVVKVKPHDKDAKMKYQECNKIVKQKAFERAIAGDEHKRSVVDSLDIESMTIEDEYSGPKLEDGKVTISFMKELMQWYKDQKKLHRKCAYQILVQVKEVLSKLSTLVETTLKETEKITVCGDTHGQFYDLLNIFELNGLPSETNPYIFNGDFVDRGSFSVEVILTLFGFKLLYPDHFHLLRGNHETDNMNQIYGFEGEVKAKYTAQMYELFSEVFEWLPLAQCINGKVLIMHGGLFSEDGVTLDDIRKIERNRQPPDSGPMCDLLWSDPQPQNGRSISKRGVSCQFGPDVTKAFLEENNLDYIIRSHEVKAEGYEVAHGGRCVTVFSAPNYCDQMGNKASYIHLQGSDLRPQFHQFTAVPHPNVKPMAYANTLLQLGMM
HIF act: HIF pathway transcriptional activation. activation, % at 7.5 µM (by protocol). U2OS HRE-luciferase reporter, luminescence; normalized: DMSO 0%, desferrioxamine 100%. AID 1910. actives 0.32% (n = 300,000);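 active = mean activation of at least 10% of the iron chelator positive control signal, with at least half of replicates also reaching 10%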
HCV NS3 hel inh: blocks Hepatitis C virus NS3 helicase unwinding; actives 0.56% (n = 290,000); AID 1800; inhibition, % at 10.9 µM; NS3 helicase DNA unwinding, Cy5 molecular beacon fluorescence;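 active = inhibition above the mean of all tested compounds plus 3 SD, set per campaign, cut at about 35% in these data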;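 note: 0% = DMSO wells and 100% = thioflavine S control wells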
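Measured by: Cy5 fluorescence, 0 and 60 min reads / Assay system: NS3 helicase fragment of HCV / Control set: low DMSO, high thioflavine S at 110 µM / Times: 1 h reaction at 25 °C, ATP-initiated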
DNA FID counter: fluorescent intercalator displacement, NS3 helicase counter-screen | DNA fluorescent intercalator displacement, fluorescence | inhibition, % at 7.9 µM | actives 0.17% (n = 290,000); in the data active = inhibition above about 37%;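 note: 0% = vehicle and 100% = reference compound; higher means more ethidium bromide displaced from hairpin DNA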
PP1 inh confirm: confirmation of human PP1 phosphatase inhibitors. inhibition, % at 6.7 µM. AID 2358. actives 52% (n = 1,900). shares compounds with PP1 counter. purified PP1alpha, OMFP substrate fluorescence;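 active = mean PP1 inhibition above a set limit taken from the earlier primary screen, cut at about 15% in these data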
PP5 inh counter: PP5 phosphatase inhibition, counter-screen for PP1 inhibitors; shares compounds with PP1 counter; purified PP5c, OMFP fluorescence; inhibition, % at 6.7 µM; actives 4% (n = 1,900);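 active = mean PP5 inhibition over triplicate wells above about 9.5% taken from the earlier PP1 screen, limit read from the data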
Numbers without * were called inactive; . = no result shown. An excerpt weighted towards active compounds, which were near 1.9% of everything screened.

SMILES	PP1 counter	PP5 primary	HIF act	HCV NS3 hel inh	DNA FID counter	PP1 inh confirm	PP5 inh counter
CC[C@@H](C)[C@H](CNC)NC[C@@H](Cc1cccc2ccccc12)NCCc1cccc(C(F)(F)F)c1	25*	5	0	-94	33	-11	4
Nc1[nH]n2c(=O)c3c(nc2c1N=Nc1ccccc1)CCCC3	20*	4	0	1	-12	21*	5
CN(C)/C=C/c1onc(-c2c(Cl)cccc2Cl)c1C#N	35*	2	0	28	-4	1	1
FC(F)(F)c1cc(CCN2CCNC[C@H]2Cc2cccc3ccccc23)cc(C(F)(F)F)c1	23*	6	0	.	.	-2	1
CCOc1ccc2nc(NC3=NC(c4ccc(OC)cc4)CC(=O)N3)nc(C)c2c1 (stereo not given)	39*	4	0	-36	-28	11	-2
CC(=O)c1ccc2c(c1)C1C=CCC1C(c1ccc(S(=O)(=O)N3CCOCC3)cc1)N2 (stereo not given)	13	-2	.	10	-11	.	.
CSCCC(C)N1CCC(Oc2ccc(C(=O)N3CCCC3)cc2)CC1 (stereo not given)	0	0	0	2	6	.	.
COc1ccc(/C=N/Nc2nc(C(=O)O)cs2)cc1	20*	3	2	8	-26	10	-2
O=C(Nc1cccc(-c2cn3ccccc3n2)c1)c1cc2ccccc2oc1=O	24*	2	2	9	6	28*	-4
COC1Cc2ccccc2N(C(N)=O)c2ccccc21 (stereo not given)	-2	-2	0	.	.	.	.
CC(C)(C)OC(=O)NCCCC[C@H](NC(=O)c1[nH]cnc1C(=O)Nc1ccc(Cl)cc1)C(=O)OC(C)(C)C	5	9	0	.	.	.	.
C=C1CC[C@@]23CC[C@]4(C)[C@@](OC2=O)([C@@H]3C1)[C@H]1O[C@H]1C1[C@@]2(C)CC[C@H](O)C(C)(C)C2CC[C@]14C (stereo not given in full)	1	3	.	.	.	.	.
N#CC1=C2Sc3ccccc3N2CCCC1=O	56*	-1	0	1	5	-3	-4
O=C1C=C(c2ccc(Oc3ccccc3)cc2)C[C@@H](c2ccc(F)cc2)C1	4	2	.	.	.	.	.
O=C(NNC(=O)c1cccnc1SCc1cccc([N+](=O)[O-])c1)c1ccccn1	20*	-1	30*	-9	-4	19*	-5
CCOc1ccccc1CNC(=O)C1CCN(c2nnc(C)c3c(C)n(-c4ccc(C)cc4)nc23)CC1	2	0	-5	-80	11	.	.
CC1=C(C(=O)Nc2ccccc2)C(c2ccc(C)cc2)N=C(Nc2nc3ccccc3o2)N1 (stereo not given)	23*	-2	-4	1	-2	25*	0
Cc1ccccc1C(C(=O)NCc1ccco1)N(CC1CCCO1)C(=O)Cn1nnc2ccccc21 (stereo not given)	0	2	0	-6	-19	.	.
CCOC(=O)c1ccc(/C=C2/C=C(c3ccccc3)N(c3ccc(Cl)c(C(=O)O)c3)C2=O)cc1	20*	5	0	14	-20	13	-2
CC[C@H](C)[C@@H]1NC(=O)c2cc([N+](=O)[O-])cc(I)c2NCC[C@@H](C(N)=O)NC(=O)[C@H](CCCN=C(N)N)NC1=O	1	-1	.	-17	12	.	.
O=C1Nc2ccccc2/C1=C/c1cnc(-c2ccccc2)[nH]1	35*	2	5	-11	-14	35*	-1
COC(=O)CSc1nnc(CNC(=O)c2ccco2)n1-c1ccc(F)cc1	-4	0	0	-1	-7	.	.
CCc1nnc(NC(=O)CN2CCN(c3cccc(OC)c3)CC2)s1	34*	1	0	-5	-18	-4	-4
CC(=O)c1ccc(NC(=O)C2CCCNC2=O)cc1 (stereo not given)	22*	3	0	-4	2	-2	-4
CNC(=O)CSc1nc2cccnc2n1C1CCCCC1	2	2	0	-1	-13	.	.
SMILES	PP1 counter	PP5 primary	HIF act	HCV NS3 hel inh	DNA FID counter	PP1 inh confirm	PP5 inh counter
O=C(COc1ccc(/C=N/NC(=O)c2ccc(O)cc2)cc1)Nc1cccc([N+](=O)[O-])c1	27*	0	0	4	5	26*	-2
Cc1ccc(-c2nn(-c3ccccc3)c3[nH]c(=O)c(CNCc4ccccc4)cc23)cc1	27*	4	0	-44	6	27*	-3
O=c1cc(-c2ccccc2)[nH]n1-c1nc2ccccc2s1	18*	2	1	10	-3	8	2
CN1CCN(NC(=O)NC2CCCCC2)CC1	3	0	-1	3	-3	.	.
Cc1cc(Br)cc(Br)c1OCC(=O)NNC(=O)c1ccoc1C	-7	-5	0	11	-23	.	.
COc1ccc(Cn2c(SCc3cc(C)ccc3C)nc3cc(OC)c(OC)cc3c2=N)cc1	23*	5	-3	-82	10	6	3

Screens deposited in PubChem BioAssay by several laboratories.
